Assay results as given in the EternaBench riboswitch data.

System: MS2 coat protein
Assay: apparent Kd, MS2 coat protein; higher = weaker binding; RNA-MaP array
Outline: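 RNA designs were transcribed from sequenced DNA templates on an Illumina sequencing chip and then incubated at room temperature with fluorescently labeled MS2 coat protein at 1.5 nM to 3 μM, with or without input ligand, in Tris-HCl pH 7.5 buffer containing KCl, MgCl2, BSA, DTT, tRNA and Tween20. Incubation lasted 0.8–1.5 h at the lowest protein concentrations and 10–20 min at the highest. Apparent Kd is the median of binding-curve fits made for each cluster. Designs measured on fewer than 10 clusters were excluded.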

[1] = designed as: ON switch for flavin mononucleotide, no ligand
[2] = ligand present: flavin mononucleotide, designed as: ON switch for flavin mononucleotide
[3] = designed as: OFF switch for flavin mononucleotide, no ligand
[4] = ligand present: flavin mononucleotide, designed as: OFF switch for flavin mononucleotide
[5] = designed as: ON switch for tryptophan, no ligand
[6] = ligand present: tryptophan, designed as: ON switch for tryptophan

Row | Sequence | apparent Kd [3] | apparent Kd [4] | also measured
1 | GCUGCACAUGAGGAUCACCCAUGUACCCUACUGAGAGGAUAUGUGAUCCGUUAGCAAUCCACAGAAGGCUCGGUUC |  |  | apparent Kd [1]: 0.0512 µM; apparent Kd [2]: 0.0105 µM
2 | GCUGGACAUGAGGAUCACCCAUGUGAGGAUAUGAGAAGUAUCAUGCACCCGAUCCAUCUCAGAAGGCACAGGUG | 0.0715 µM | 0.258 µM | 
3 | GGUGGGUCAGGAUAUCCCACACAAUUGCGAACGCGAUGCAGGGAGAAGGGACAUGAGGAUCACCCAUGUGGGAC | 0.0544 µM | 0.0649 µM | 
4 | GGUUAACAUGAGGAUCACCCAUGUUAGGAUAUGCUACAGAGUCUGGUCCCUGGAAAUGGCAGAAGGAACGUGUU | 0.0172 µM | 0.0162 µM | 
5 | GUAACGGGAAGCAGUGGCUUGACAUGAGGAUCACCCAUGUACAGAAGGGACGAUUACGUAAUGCGUCAGGAUAUGUGCCGUAGA |  |  | apparent Kd [1]: 0.048 µM; apparent Kd [2]: 0.0281 µM
6 | GUACAGGAGGAAGGAUAUAAUGCACAUGAGGAUCACCCAUGUAAGAGGAAAUCACCAUAACUGAUUUAGAAGGACCAGCAAAAC | 0.012 µM | 0.0113 µM | 
7 | GUCAUUCUCAACAUGAGGAUCACCCAUGUCGGUUAUCUGGGCUAGGAUAUCACGAUGCCACUGCGUGAGAAGGAGCGUUCGAUA | 0.0673 µM | 0.0275 µM | 
8 | GUCGGAGUGGAGAAGGCGCCAACGUAAGCGCGGCGAGGAUAUCCCUACCCUACAUGAGGAUCACCCAUGUCGACGAGAGUAUCG |  |  | apparent Kd [1]: 0.0113 µM; apparent Kd [2]: 0.00799 µM
9 | GUGACUAGCGUAAGGAUAUUCACGAGCGGCGGCUUGAAGAAGGUACAUGAGGAUCACCCAUGUAGGGUAAUCAA | 0.0416 µM | 0.0443 µM | 
10 | GUUACAUGAGGAUCACCCAUGUGGGCUGUAUGUAGCGCACCUGAGGAUAUGGCCCGGAGGUAGGACCAGAAGGCAGCGAAGAGC | 0.0654 µM | 0.0553 µM | 
11 | GUUGGAUUUGUGAGGAUAUGGCCGUGACAUUUGGACCAGAAGGCACAUGAGGAUCACCCAUGUAUUGAAGAACG | 0.0233 µM | 0.0534 µM | 
12 | GUUGUCAUCCAAGGAUAUUGUAAAAGGAGUGGGCAAGAAGGUGGAGAGCAUUGAUGAAGGUACACAUGAGGAUCACCCAUGUUC |  |  | apparent Kd [1]: 0.0336 µM; apparent Kd [2]: 0.0148 µM
13 | UAAAAGUUAGGAUAUACUAGUGAGCAAUGAAUAACAAAGUAACAUGAGGAUCACCCAUGUAGAAGGAACUGCAG | 0.0121 µM | 0.0124 µM | 
14 | UAAGACGCAGGAUAUACAUGAGGAUCACCCAUGUGCAUACAAGUCAAGAGGUACAUAAGUAGAAGGGCGUGGAU | 0.00942 µM | 0.0147 µM | 
15 | UAAUCAGUGAUAGGAUAUCGUAGCUCAGAUAGGCGAGAAGGAUCUGACUCCACAUGAGGAUCACCCAUGUUGUACAUACAGGAC |  |  | apparent Kd [1]: 0.0195 µM; apparent Kd [2]: 0.0171 µM
16 | UACAAGUACUAGAAGGAUCGAACCGAAGGUGUGAUAGGAUAUAGAGACAUGAGGAUCACCCAUGUAGGAGUGCAGUCAUACAUU | 0.0279 µM | 0.0234 µM | 
17 | UACAUGAGGAUCACCCAUGUGGUCAGGUUAUCCCGGACGGGAAGAAGGAUAAGAGAGUAACAUUUAUAGGAUAUUCGCCUCAUU |  |  | apparent Kd [1]: 0.0578 µM; apparent Kd [2]: 0.0489 µM
18 | UACCGGUGACUCGAUACCAGUCCUCUAAAAUACAUGAGGAUCACCCAUGUAACCUUCCCAGACCCUUGGCAGCGACACAUGGAUA |  |  | apparent Kd (designed as: ON switch for theophylline, no ligand): 0.145 µM; apparent Kd (ligand present: theophylline, designed as: ON switch for theophylline): 0.0382 µM
19 | UACCUUAACACGGCCGCCACUCUCUAAUAGGAUCAUGGUACCGCACAUGAGGAUCACCCAUGUUUGAGGACCGGGUGUUAUGAAG |  |  | apparent Kd [5]: 0.0151 µM; apparent Kd [6]: 0.0287 µM
20 | UACGGUCAUAGAGGAUAUAGAUCGCGCAACGGUUUCGUGGCCCACAUGAGGAUCACCCAUGUUAUCUAGAAGGCUAUGAGUCGC | 0.00682 µM | 0.0068 µM | 
21 | UAGGUGCUAGGAGGAUAUUGUGAAUUUAAUUUUCAAGAAGGCCUGAACAGACUGCACAUGAGGAUCACCCAUGUAUCCAACGUC | 0.0172 µM | 0.0117 µM | 

Row | Sequence | apparent Kd [3] | apparent Kd [4] | also measured
22 | UAGGUUCUAGUUUCUGCACAUGAGGAUCACCCAUGUUUAGUAAAGGAUAUCACGGUAAGUCGACGUGAGAAGGUUACGUUAGGG | 0.0336 µM | 0.037 µM | 
23 | UAGUACAUGAGGAUCACCCAUGUCGGAGGUCGAGGACCGGUACGGCCGCCACUCGGUCAUGCCCUACGAUACGACAGGAAUCUGU |  |  | apparent Kd [5]: 0.0222 µM; apparent Kd [6]: 0.0168 µM
24 | UCAAGCAUGGAGAAGGCCCGGGUUGACACGUCGGGAGGAUAUCCAGACUCACAUGAGGAUCACCCAUGUUAUUGCGGCGACUCC | 0.0403 µM | 0.057 µM | 
25 | UCAUUGUGAGGAUAUUGAUAGCGGACCUUGAUUCUGUACAACAAGAAGGCACAUGAGGAUCACCCAUGUCAUCA | 0.0164 µM | 0.0584 µM | 
26 | UCCUAGCGACAGAAGGUAGGCAAGAGACGCCCUCAACGACAUGAGGAUCACCCAUGUGGGACCACUAAGGAUAUGUAUGCCGAC | 0.0846 µM | 0.0665 µM | 
27 | UCGAACUAACAAGGAUAUACGCGGGUCGAAACGGUAGAAGGUGUCAACGGUAUCUCACAUGAGGAUCACCCAUGUCGGCAGGGA | 0.135 µM | 0.103 µM | 
28 | UCGGUACAUGAGGAUCACCCAUGUCGUCACAGAGCAGGAUAUUCAGGCUUCAGAGGUCGCGAAGAAGGGCUGGUGC |  |  | apparent Kd [1]: 0.0119 µM; apparent Kd [2]: 0.00902 µM
29 | UCUCACAUGAGGAUCACCCAUGUUAAGGCCCGAGGACCGGUACGGCCGCCACUCGUUGGAAGCCGGUAACGUACGAAUCUUCCGU |  |  | apparent Kd [5]: 0.0179 µM; apparent Kd [6]: 0.024 µM
30 | UCUCGGUAAGGAUAUAAAGCGACUCACAUGAGGAUCACCCAUGUUGUCGUCGUGGGCACAUUAGAAGGUACCAUUC | 0.00706 µM | 0.0063 µM | 
31 | UGACGUGGUAAGAAGGCAAGAGCAGGGCAGGAUUGAGGAUAUUACGGACAGACAUGAGGAUCACCCAUGUAGAGCCAUAACCGG |  |  | apparent Kd [1]: 0.00855 µM; apparent Kd [2]: 0.00789 µM
32 | UGAGAUAACGCAGGAUAUCAUGCGGCAGUGUAGUGAGAAGGGCGAAUGCAAGGGUCAGACAUGAGGAUCACCCAUGUUCAUAGC | 0.0172 µM | 0.0125 µM | 
33 | UGAGCAUCCCAGAAGGAUAUAUGGUCGUAAACAUGAGGAUCACCCAUGUUCCAUUUAGGACUCAAAUAGAAGGUCUCGGGCCAGAC |  |  | apparent Kd [1]: 0.0136 µM; apparent Kd [2]: 0.0117 µM
34 | UGCCAACAUGAGGAUCACCCAUGUCAGGAUAUCCGGGAGCACUUCAGUAGAAUCCGCUGGAGAAGGGACAUAGG | 0.0243 µM | 0.0217 µM | 
35 | UGCGAUGAACCUGAUACCAGAUGUAUUUGCUCCUCGGACAACAUGAGGAUCACCCAUGUCAUCCCUUGGCAGCAGGAGCGAAAGC |  |  | apparent Kd (designed as: OFF switch for theophylline, no ligand): 0.0119 µM; apparent Kd (ligand present: theophylline, designed as: OFF switch for theophylline): 0.0441 µM
36 | UGCUAAAGUGAGAAGGGUGGACCACUCAUCGAGUAUGACACAUGAGGAUCACCCAUGUACGCUCCACAGGAUAUCAAAUUGAGG |  |  | apparent Kd [1]: 0.156 µM; apparent Kd [2]: 0.0288 µM
37 | UGGAAGAUUGAAGGAUAUCCGGUCAAUUAAUAUGGAGAAGGUCAAUAUAUGGACAUGAGGAUCACCCAUGUAGAGUCAACUCGA |  |  | apparent Kd [1]: 0.0385 µM; apparent Kd [2]: 0.0268 µM
38 | UGGCACAAGUUAGGAUAUAGCACUUCUGUAAAGCUAGAAGGAACGUUGCACAUGAGGAUCACCCAUGUCAGUAAUUGAUAUGUA | 0.0101 µM | 0.0126 µM | 
39 | UGGUUAACAUGACAUGAGGAUCACCCAUGUCUUGGAAUUACAAGAAGGAAGGACACAGGUAGACCUUAGGAUAUUGUGACUUGA |  |  | apparent Kd [1]: 0.0246 µM; apparent Kd [2]: 0.0116 µM
40 | UGUCCCACGCAAGUACAUGAGGAUCACCCAUGUCUGAACCAGAGAAGGAGAGUUAUACUGGAAAUCUAGGAUAUCUGACAGACU | 0.0433 µM | 0.0505 µM | 
41 | UUAGAUCGUGUCAGGAUAUCGGACCGGCCCGCCUCCGAGAAGGGACAUGAGGAUCACCCAUGUCACGGUCCAUU | 0.00773 µM | 0.00784 µM | 
